Reference: ChEMBL document CHEMBL4689842, “EUbOPEN Chemogenomics Library wave 1” (2021)
Where “and” joins values, the source holds several entries; their conditions need not be identical. Identical values can stand only once.

Test system: HEK-293T
Assay: Multiplex assay against HEK293T
Type: toxicity, cell-based
Conditions: human
Method in brief: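 Cells stained live at seeding with Hoechst33342, BioTracker Green Microtubule Cytoskeleton Dye, MitoTracker Red and Annexin V Alexa Fluor 680 were imaged on a CQ1 microscope at 37°C and 5% CO2 after compound addition. Their classification by CellPathfinder machine-learning gating ran from Hoechst high-intensity objects versus normal cells, to healthy, pyknosed or fragmented nuclei among normal cells, to mitotic or apoptotic among pyknosed cells. Tubulin, mitochondrial-mass and membrane-permeability phenotypes are per cents of healthy-nucleus cells.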

[1] = 12 h, 1 µM, compound concentration 1 uM, replicate 1
[2] = 12 h, 1 µM, compound concentration 1 uM, replicate 2
[3] = 12 h, 10 µM, compound concentration 10 uM, replicate 1
[4] = 12 h, 10 µM, compound concentration 10 uM, replicate 2
[5] = 24 h, 1 µM, compound concentration 1 uM, replicate 1
[6] = 24 h, 1 µM, compound concentration 1 uM, replicate 2
[7] = 24 h, 10 µM, compound concentration 10 uM, replicate 1
[8] = 24 h, 10 µM, compound concentration 10 uM, replicate 2

SMILES: CCC1=C[C@@H]2C[N@](C1)Cc1c([nH]c3ccccc13)[C@@](C(=O)OC)(c1cc3c(cc1OC)N(C)[C@H]1[C@@](O)(C(=O)OC)[C@H](OC(C)=O)[C@]4(CC)C=CCN5CC[C@]31[C@@H]54)C2.O=C(O)C(O)C(O)C(=O)O.O=C(O)C(O)C(O)C(=O)O [VINORELBINE TARTRATE]
- Population Apoptotic (%) [1]: 25% and 14%
- Population Fragmented Nuclei (%) [1]: 25% and 16%
- Population Healthy Nuclei (%) [1]: 32% and 48%
- Population Hoechst High Intensity Objects (%) [1]: 18% and 15%
- Population Mitochondria Different-Phenotype (%) [1]: 18% and 9%
- Population Mitotic Cells (%) [1]: 75% and 85%
- Population Normal (%) [1]: 81% and 84%
- Population Pyknosed Nuclei (%) [1]: 41% and 35%
- Total Cell Count [1]: 502 and 565
- Population Apoptotic (%) [2]: 17% and 8%
- Population Fragmented Nuclei (%) [2]: 3% and 4%
- Population Healthy Nuclei (%) [2]: 57% and 63%
- Population Hoechst High Intensity Objects (%) [2]: 4% and 3%
- Population Membrane Permeable-Phenotype (%) [2]: 12% and 0%
- Population Mitochondria Different-Phenotype (%) [2]: 27% and 14%
- Population Mitotic Cells (%) [2]: 83% and 91%
- Population Normal (%) [2]: 95% and 96%
- Population Pyknosed Nuclei (%) [2]: 38% and 31%
- Total Cell Count [2]: 945 and 1247
- Population Apoptotic (%) [3]: 31% and 19%
- Population Fragmented Nuclei (%) [3]: 29% and 13%
- Population Healthy Nuclei (%) [3]: 22% and 49%
- Population Hoechst High Intensity Objects (%) [3]: 19% and 15%
- Population Mitochondria Different-Phenotype (%) [3]: 13% and 9%
- Population Mitotic Cells (%) [3]: 68% and 80%
- Population Normal (%) [3]: 80% and 84%
- Population Pyknosed Nuclei (%) [3]: 48% and 37%
- Total Cell Count [3]: 499 and 592
- Population Apoptotic (%) [4]: 13% and 7%
- Population Fragmented Nuclei (%) [4]: 3%
- Population Healthy Nuclei (%) [4]: 54% and 62%
- Population Hoechst High Intensity Objects (%) [4]: 2%
- Population Membrane Permeable-Phenotype (%) [4]: 10% and 0%
- Population Mitochondria Different-Phenotype (%) [4]: 22% and 16%
- Population Mitotic Cells (%) [4]: 86% and 92%
- Population Normal (%) [4]: 97%
- Population Pyknosed Nuclei (%) [4]: 41% and 33%
- Total Cell Count [4]: 964 and 1090
- Population Apoptotic (%) [5]: 13% and 28%
- Population Fragmented Nuclei (%) [5]: 15% and 27%
- Population Healthy Nuclei (%) [5]: 47% and 33%
- Population Hoechst High Intensity Objects (%) [5]: 12% and 20%
- Population Membrane Permeable-Phenotype (%) [5]: 0% and 13%
- Population Mitotic Cells (%) [5]: 86% and 71%
- Population Normal (%) [5]: 87% and 79%
- Population Pyknosed Nuclei (%) [5]: 36% and 38%
- Total Cell Count [5]: 530 and 459
- Population Apoptotic (%) [6]: 14% and 8%
- Population Fragmented Nuclei (%) [6]: 7% and 9%
- Population Healthy Nuclei (%) [6]: 36% and 69%
- Population Hoechst High Intensity Objects (%) [6]: 6% and 3%
- Population Membrane Permeable-Phenotype (%) [6]: 8%
- Population Mitochondria Different-Phenotype (%) [6]: 28%
- Population Mitotic Cells (%) [6]: 85% and 91%
- Population Normal (%) [6]: 93% and 96%
- Population Pyknosed Nuclei (%) [6]: 55% and 21%
- Total Cell Count [6]: 914 and 1303
- Population Apoptotic (%) [7]: 20% and 38%
- Population Fragmented Nuclei (%) [7]: 16% and 29%
- Population Healthy Nuclei (%) [7]: 45% and 26%
- Population Hoechst High Intensity Objects (%) [7]: 9% and 20%
- Population Mitochondria Different-Phenotype (%) [7]: 10% and 13%
- Population Mitotic Cells (%) [7]: 79% and 61%
- Population Normal (%) [7]: 90% and 79%
- Population Pyknosed Nuclei (%) [7]: 37% and 44%
- Total Cell Count [7]: 529 and 482
- Population Apoptotic (%) [8]: 11% and 5%
- Population Fragmented Nuclei (%) [8]: 3% and 6%
- Population Healthy Nuclei (%) [8]: 37% and 72%
- Population Hoechst High Intensity Objects (%) [8]: 3% and 2%
- Population Membrane Permeable-Phenotype (%) [8]: 9% and 0%
- Population Mitotic Cells (%) [8]: 88% and 94%
- Population Normal (%) [8]: 96% and 97%
- Population Pyknosed Nuclei (%) [8]: 58% and 21%
- Total Cell Count [8]: 920 and 1144
